Assay results taken from ChEMBL document CHEMBL1147050, “Small-molecule agonists for the glucagon-like peptide 1 receptor” (Proc Natl Acad Sci U S A, 2007).
Active and inactive are the calls of the source. The calls are words filed in the database; no cut-off is given here.

Tests used:
[1] = biological target: T1, Glucagon-like peptide 2 receptor (Homo sapiens) (UniProt O95838); experiment: Agonist activity at human GLP2 receptor expressed in BHK cells assessed as cAMP accumulation; type: functional, cell-based
T1 sequence (whole entry): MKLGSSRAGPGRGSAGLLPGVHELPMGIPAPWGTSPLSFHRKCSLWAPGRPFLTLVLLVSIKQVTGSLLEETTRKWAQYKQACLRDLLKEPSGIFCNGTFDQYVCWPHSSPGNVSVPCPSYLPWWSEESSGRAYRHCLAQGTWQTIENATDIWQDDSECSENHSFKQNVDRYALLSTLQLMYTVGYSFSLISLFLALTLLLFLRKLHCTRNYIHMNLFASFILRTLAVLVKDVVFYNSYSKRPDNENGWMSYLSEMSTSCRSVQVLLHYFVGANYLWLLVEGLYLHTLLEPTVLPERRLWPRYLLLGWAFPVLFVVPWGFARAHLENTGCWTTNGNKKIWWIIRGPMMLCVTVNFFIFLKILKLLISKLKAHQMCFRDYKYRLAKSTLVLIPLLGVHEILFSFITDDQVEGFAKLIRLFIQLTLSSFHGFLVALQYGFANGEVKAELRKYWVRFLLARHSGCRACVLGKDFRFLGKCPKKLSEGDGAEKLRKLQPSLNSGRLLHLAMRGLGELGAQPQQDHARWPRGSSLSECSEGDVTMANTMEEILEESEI

[2] = biological target: T2, Glucagon-like peptide 1 receptor (Homo sapiens, UniProt P43220); experiment: Increase in [125I]GLP1 binding to human GLP1 receptor expressed in BHK cells; type: cell-based
T2 sequence (P43220 whole entry): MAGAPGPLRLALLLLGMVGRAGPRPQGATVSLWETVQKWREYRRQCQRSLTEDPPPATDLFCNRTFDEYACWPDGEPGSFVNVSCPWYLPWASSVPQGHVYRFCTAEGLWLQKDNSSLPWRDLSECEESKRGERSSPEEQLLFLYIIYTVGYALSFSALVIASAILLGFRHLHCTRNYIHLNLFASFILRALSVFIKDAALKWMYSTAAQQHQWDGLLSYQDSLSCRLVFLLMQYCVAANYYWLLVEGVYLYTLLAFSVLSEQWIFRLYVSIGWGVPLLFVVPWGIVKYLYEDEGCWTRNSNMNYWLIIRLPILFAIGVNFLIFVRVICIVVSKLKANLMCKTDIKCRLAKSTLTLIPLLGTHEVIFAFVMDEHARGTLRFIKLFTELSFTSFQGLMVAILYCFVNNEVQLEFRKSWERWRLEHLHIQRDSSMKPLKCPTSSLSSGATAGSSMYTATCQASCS
Method in brief: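 BHK-cell plasma membranes expressing human GLP-1 receptor with 125I-GLP-1(7–36)amide tracer (50,000 cpm/well) in 25 mM Hepes, 0.1% BSA, pH 7.4; final DMSO 4.4%. Incubated 1 h at 37°C, then vacuum filtration and one wash. Nonspecific binding defined with 1 μM GLP-1; triplicates; curves fitted as one-site competition.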

[3] = biological target: T3, Gastric inhibitory polypeptide receptor (Homo sapiens) (UniProt P48546); experiment: Agonist activity at human GIP receptor expressed in BHK cells assessed as cAMP accumulation; type: functional, cell-based
T3 sequence (whole entry): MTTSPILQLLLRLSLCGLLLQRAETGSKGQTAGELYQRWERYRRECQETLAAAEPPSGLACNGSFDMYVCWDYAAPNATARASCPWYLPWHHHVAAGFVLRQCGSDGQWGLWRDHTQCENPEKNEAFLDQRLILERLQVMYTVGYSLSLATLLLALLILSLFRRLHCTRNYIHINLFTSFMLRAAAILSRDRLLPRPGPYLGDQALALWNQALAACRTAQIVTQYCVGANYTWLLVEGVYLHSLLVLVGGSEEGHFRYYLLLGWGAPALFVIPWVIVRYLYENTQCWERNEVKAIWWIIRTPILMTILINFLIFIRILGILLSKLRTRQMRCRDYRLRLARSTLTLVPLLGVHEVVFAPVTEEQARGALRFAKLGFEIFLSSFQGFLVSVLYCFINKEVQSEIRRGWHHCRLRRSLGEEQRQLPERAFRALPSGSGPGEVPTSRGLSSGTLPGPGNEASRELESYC

[4] = biological target: Glucagon receptor (Homo sapiens) (UniProt P47871); experiment: Agonist activity at human glucagon receptor expressed in BHK cells assessed as cAMP accumulation; type: functional, cell-based
Glucagon receptor (Homo sapiens), sequence (P47871 whole entry): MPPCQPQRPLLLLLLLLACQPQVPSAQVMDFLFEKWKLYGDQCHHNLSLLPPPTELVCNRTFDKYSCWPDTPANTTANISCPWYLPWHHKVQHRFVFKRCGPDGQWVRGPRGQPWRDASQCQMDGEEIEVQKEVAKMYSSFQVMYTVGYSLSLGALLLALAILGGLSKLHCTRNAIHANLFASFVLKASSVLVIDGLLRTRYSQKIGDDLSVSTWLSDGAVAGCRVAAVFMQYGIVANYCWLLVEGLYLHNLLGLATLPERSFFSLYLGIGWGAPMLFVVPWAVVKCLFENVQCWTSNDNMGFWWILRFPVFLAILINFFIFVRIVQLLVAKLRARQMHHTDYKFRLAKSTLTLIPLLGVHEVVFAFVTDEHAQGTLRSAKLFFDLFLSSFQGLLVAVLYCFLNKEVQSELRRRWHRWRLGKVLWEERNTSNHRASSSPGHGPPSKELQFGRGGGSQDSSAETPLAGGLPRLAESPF

[5] = biological target: T2, Glucagon-like peptide 1 receptor; experiment: Agonist activity at human GLP1 receptor expressed in BHK cells assessed as cAMP accumulation; type: functional, cell-based
Mus musculus [6] = organism: Mus musculus; experiment: Induction of 3 mM glucose-induced insulin release in CD1 wild type mouse pancreatic islets at 100 nM; type: functional
Method in brief: (§1)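 Adult CD1 wild-type mouse islets were isolated by collagenase digestion, cultured overnight in RPMI 1640 with 10% newborn calf serum, and perifused the next day. Columns held 30 islets, run at 37 °C and 0.30 ml/min in pH 7.4 Hepes buffer with albumin. After 30 min basal perifusion at 3 mM glucose, glucose was 3 mM from 0–60 min, then 10 mM. Agent was present 10–70 min (final DMSO ≤0.1%). Three groups of 30 islets, mean ± SEM.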

Mus musculus [7] = organism: Mus musculus; experiment: Induction of 10 mM glucose-induced insulin release in CD1 GLP1 receptor knockout mouse pancreatic islets at 100 nM; type: functional
Mus musculus [8] = organism: Mus musculus; experiment: Induction of 10 mM glucose-induced insulin release in CD1 wild type mouse pancreatic islets at 1000 nM; type: functional
Method in brief: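 Islets from adult CD1 mice isolated by collagenase and cultured overnight in RPMI 1640 with 10% newborn calf serum. Groups of 30 islets perifused at 37°C, 0.30 ml/min, in Hepes-bicarbonate buffer with albumin. Glucose 3 mM from 0–60 min, then 10 mM; compound added at 10 min and removed at 70 min. Final DMSO ≤0.1%. Three groups per condition.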

Pancreas = experiment: Induction of 10 mM glucose-induced insulin release in Sprague-Dawley rat pancreas at 10 uM; type: functional, tissue-based
Method in brief: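 Pancreas from male SD rats perfused at 37°C with oxygenated Krebs Ringer containing 0.25% BSA, 4% Dextran T-70 and 2 mM calcium, total flow 1.9 ml/min. Compound (final DMSO 0.25%) given at t = 20–40 min with 10 mM glucose; insulin release followed; two to three experiments, mean ± SD.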

Mus musculus [9] = organism: Mus musculus; experiment: Induction of 3 mM glucose-induced insulin release in CD1 wild type mouse pancreatic islets at 1000 nM; type: functional; method in brief: as §1
Mus musculus [10] = organism: Mus musculus; experiment: Induction of 10 mM glucose-induced insulin release in CD1 wild type mouse pancreatic islets at 100 nM; type: functional; method in brief: as §1
Mus musculus [11] = organism: Mus musculus; experiment: Induction of 10 mM glucose-induced insulin release in CD1 GLP1 receptor knockout mouse pancreatic islets at 1000 nM; type: functional
Method in brief: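 Islets came from CD1 GLP-1 receptor knockout mice, isolated by collagenase and cultured overnight, then perifused at 37 °C, 0.30 ml/min, 30 islets per column. After 30 min at 3 mM glucose, glucose was 3 mM from 0–30 min, then 10 mM. Agents were present 10–60 min, with DMSO ≤0.1% and a 10 μM imidazoline control. Three groups of 30 islets, mean ± SEM.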

Row | Activity [1] | Activity [2] | Activity [3] | Activity [4] | EC50 [5] [nM] | SMILES | Activity (Mus musculus [6]) | Activity (Mus musculus [7]) | Activity (Mus musculus [8]) | Activity (Pancreas) | Activity (Mus musculus [9]) | Activity (Mus musculus [10]) | Activity (Mus musculus [11])
1 | inactive | Dose-dependent effect | inactive | inactive | 1400 | Cc1cnc(Sc2nc3cc(Cl)c(Cl)cc3nc2C(F)(F)F)s1 | – | – | – | – | – | – | –
2 | – | Active | – | – | 101 | CC(C)(C)Nc1nc2cc(Cl)c(Cl)cc2nc1S(C)(=O)=O | inactive | inactive | Active | Active | inactive | inactive | inactive
3 | – | – | – | – | – | CC[C@H](C)[C@H](NC(=O)[C@H](Cc1ccccc1)NC(=O)[C@H](CCC(=O)O)NC(=O)[C@H](CCCCN)NC(=O)[C@H](C)NC(=O)[C@H](C)NC(=O)[C@H](CCC(N)=O)NC(=O)CNC(=O)[C@H](CCC(=O)O)NC(=O)[C@H](CC(C)C)NC(=O)[C@H](Cc1ccc(O)cc1)NC(=O)[C@H](CO)NC(=O)[C@H](CO)NC(=O)[C@@H](NC(=O)[C@H](CC(=O)O)NC(=O)[C@H](CO)NC(=O)[C@@H](NC(=O)[C@H](Cc1ccccc1)NC(=O)[C@@H](NC(=O)CNC(=O)[C@H](CCC(=O)O)NC(=O)[C@H](C)NC(=O)[C@@H](N)Cc1c[nH]cn1)[C@@H](C)O)[C@@H](C)O)C(C)C)C(=O)N[C@@H](C)C(=O)N[C@@H](Cc1c[nH]c2ccccc12)C(=O)N[C@@H](CC(C)C)C(=O)N[C@H](C(=O)N[C@@H](CCCCN)C(=O)NCC(=O)N[C@@H](CCCN=C(N)N)C(=O)NCC(=O)O)C(C)C | inactive | inactive | – | – | inactive | Active | inactive
